Results taken from BindingDB's records for doi:10.1021/jm901214q (Abbott Laboratories, 2010).

Biological target: Cannabinoid receptor 2 (Homo sapiens, UniProt P34972)
Experiment: Agonist activity at human recombinant CB2 receptor expressed in HEK293 cells coexpressing Galphaq/o5 assessed as calcium mobilization by FLIPR assay
Procedure, shortened: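 HEK cells stably coexpressing human CB2 and chimeric Gαq/o5 were seeded at 75 000 cells/well the day before and loaded with no-wash calcium dye. Mean ± SEM, ≥3 experiments in duplicate.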

Chain of Cannabinoid receptor 2 (P34972 whole entry): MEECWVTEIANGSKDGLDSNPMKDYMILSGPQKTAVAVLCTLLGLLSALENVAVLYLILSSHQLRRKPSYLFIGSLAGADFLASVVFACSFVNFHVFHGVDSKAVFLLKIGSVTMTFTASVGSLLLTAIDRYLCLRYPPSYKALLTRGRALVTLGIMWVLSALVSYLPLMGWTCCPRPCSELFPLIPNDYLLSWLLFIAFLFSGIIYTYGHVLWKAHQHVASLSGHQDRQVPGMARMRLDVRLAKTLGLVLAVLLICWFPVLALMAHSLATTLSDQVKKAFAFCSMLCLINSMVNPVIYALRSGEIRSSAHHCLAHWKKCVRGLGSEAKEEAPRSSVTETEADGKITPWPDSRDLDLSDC

With `CN1CCCCC1Cn1cc(C(=O)c2cc([N+](=O)[O-])ccc2I)c2ccccc21` (stereo unspecified) [3-[(2-iodo-5-nitrophenyl)carbonyl]-1-[(1-methylpiperidin-2-yl)methyl]-1H-indole] the EC50 was greater than 10 µM.
